In ChEMBL document CHEMBL1139466, “Novel tetralone-derived retinoic acid metabolism blocking agents: synthesis and in vitro evaluation with liver microsomal and MCF-7 CYP26A1 cell assays” (J Med Chem, 2005) one finds IC50 and Activity data, which are given here for 22 molecules.

SMILES strings stand for the structures. Active and inactive are the calls of the source. The rule behind the calls is not given here.

In one assay the test system is Liver microsomes. The experiment in a line: Inhibition of all-trans retinoic acid metabolism in rat liver microsomes. Type of assay: functional, Microsome. A digest of the protocol:
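Rat liver microsomes incubated with [11,12-3H]-atRA (diluted in unlabeled atRA), inhibitor in acetonitrile, NADPH and 50 mM phosphate buffer pH 7.4, duplicate tubes, 30 min at 37 °C with shaking. Extract evaporated and metabolites resolved by C18 radio-HPLC (acetonitrile/1% ammonium acetate/acetic acid 75:25:0.1). IC50 is the average of two experiments.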
Background: Liver microsomes are a subcellular fraction often used to study metabolism.

Another assay addresses T1, Cytochrome P450 26A1 (Homo sapiens, UniProt O43174).
T1 sequence (O43174 whole entry): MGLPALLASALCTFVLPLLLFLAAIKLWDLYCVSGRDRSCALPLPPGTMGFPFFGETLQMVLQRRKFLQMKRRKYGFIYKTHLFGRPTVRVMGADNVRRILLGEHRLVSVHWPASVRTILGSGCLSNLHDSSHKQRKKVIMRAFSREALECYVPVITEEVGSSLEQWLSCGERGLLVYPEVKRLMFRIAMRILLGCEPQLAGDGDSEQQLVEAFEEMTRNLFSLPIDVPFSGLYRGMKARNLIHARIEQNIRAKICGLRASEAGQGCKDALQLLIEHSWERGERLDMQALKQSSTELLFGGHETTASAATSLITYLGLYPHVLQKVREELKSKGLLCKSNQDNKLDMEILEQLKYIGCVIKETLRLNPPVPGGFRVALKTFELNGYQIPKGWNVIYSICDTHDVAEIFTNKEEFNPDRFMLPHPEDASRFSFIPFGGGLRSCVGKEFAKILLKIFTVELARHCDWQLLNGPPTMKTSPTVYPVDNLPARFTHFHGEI
The experiment in a line: Inhibition of CYP26A1 in human MCF7 cells assessed as all-trans retinoic acid metabolism. Format: ADME, cell-based. A digest of the protocol:
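Seeded 2.5 × 10^5 per well and allowed 24 h to adhere, then washed with PBS. Fresh medium with inhibitor in acetonitrile plus atRA (final 1 × 10^-7 M, 0.1 μCi [3H]-atRA), 9 h at 37 °C in the dark, duplicate. Stopped with 1% acetic acid. Metabolites separated by radio-HPLC on C18. IC50 is the average of two experiments.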

In the case of `COc1ccc2c(c1)CCC(Cc1cc(C(F)(F)F)ccc1C(F)(F)F)C2=O` (configuration not stated), the IC50 – broadly, the point on the concentration scale where inhibition reaches its midpoint – in the assay on Liver microsomes is 18 µM; on Cytochrome P450 26A1 it was 50 µM.

Regarding `O=C1/C(=C/c2ccccc2Br)CCc2cc(O)ccc21`, the concentration for half-maximal inhibition (IC50) in the assay on Liver microsomes stood at 2.4 µM; at Cytochrome P450 26A1 it was 20 µM.

In the case of `O=C1c2ccc(O)cc2CCC1Cc1ccccc1-c1ccccc1` (configuration not stated), the IC50 was 0.5 µM in the assay with Liver microsomes and 10 µM at Cytochrome P450 26A1.

With `O=C1/C(=C/c2ccc(O)cc2)CCc2cc(O)ccc21`, the IC50 in the assay on Liver microsomes is more than 20 µM; at Cytochrome P450 26A1 it was 9 µM.

On to `Clc1cccc(C(c2ccc3[nH]cnc3c2)n2ccnc2)c1` (configuration not stated), for which the result in the assay with Liver microsomes (Microsome) was Active.

In the assay on Liver microsomes, `CC(=O)N1CCN(c2ccc(OCC3COC(Cn4ccnc4)(c4ccc(Cl)cc4Cl)O3)cc2)CC1` (configuration not stated) [KETOCONAZOLE] had an IC50 of 18 µM.

As to `O=C1/C(=C/c2ccc(-c3ccccc3)cc2)CCc2cc(O)ccc21`, the IC50 was more than 20 µM with Liver microsomes and 50 µM on Cytochrome P450 26A1.

Turning to `COc1ccc2c(c1)CC/C(=C\c1ccccc1C)C2=O`, the IC50 in the assay with Liver microsomes was more than 20 µM; on Cytochrome P450 26A1, 20 µM.

Take `COc1ccc2c(c1)CCC(Cc1ccc(O)cc1)C2` (configuration not stated): the values for the IC50 with Liver microsomes and at Cytochrome P450 26A1 were 2.2 µM and 25 µM, respectively.

In the case of `COc1ccc2c(c1)CCC(Cc1ccccc1C)C2=O` (configuration not stated), the IC50 in the assay with Liver microsomes came out at 1.8 µM; on Cytochrome P450 26A1 it was 20 µM.

In the case of `CN(C)c1ccc(CC2CCc3cc(O)ccc3C2=O)cc1` (configuration not stated), the results for the IC50 with Liver microsomes and at Cytochrome P450 26A1 were 1.2 µM and 25 µM, respectively.

`COc1ccc2c(c1)CC/C(=C\c1ccc(O)cc1)C2=O`: the IC50 is more than 20 µM in the assay on Liver microsomes and 7 µM on Cytochrome P450 26A1.

Regarding `O=C1c2ccc(O)cc2CCC1Cc1ccc(-c2ccccc2)cc1` (configuration not stated), the IC50 turned out to be 0.8 µM in the assay on Liver microsomes and 10 µM on Cytochrome P450 26A1.

Take `COc1ccc2c(c1)CC/C(=C\c1ccccc1Br)C2=O`: the half-maximal inhibitory concentration (IC50) in the assay on Liver microsomes is more than 20 µM; at Cytochrome P450 26A1 it was 9 µM.

For `Nc1ccc(CC2CCc3cc(O)ccc3C2=O)cc1` (single isomer, unassigned; (+)), the half-inhibitory concentration (IC50) was determined as 17.6 µM with Liver microsomes and 43 µM at Cytochrome P450 26A1.

On to `Nc1ccc(CC2CCc3cc(O)ccc3C2=O)cc1` (single isomer, unassigned; (-)), for which the IC50 in the assay with Liver microsomes was 10.2 µM; at Cytochrome P450 26A1 it was 39 µM.

For the molecule `CCC(CC)[C@H](c1ccc(Nc2nc3ccccc3s2)cc1)n1cncn1`, the IC50 came to 9 µM with Liver microsomes and 0.005 µM on Cytochrome P450 26A1.

As to `O=C1c2ccc(O)cc2CCC1Cc1ccc(O)cc1` (configuration not stated), the IC50 is 1.5 µM in the assay with Liver microsomes and 20 µM at Cytochrome P450 26A1.

Regarding `O=C1/C(=C/c2ccccc2-c2ccccc2)CCc2cc(O)ccc21`, the IC50 with Liver microsomes is more than 20 µM; at Cytochrome P450 26A1, 20 µM.

On to `COc1ccc2c(c1)CC/C(=C\c1cc(C(F)(F)F)ccc1C(F)(F)F)C2=O`, for which the IC50 in the assay with Liver microsomes is more than 20 µM; on Cytochrome P450 26A1 it was 50 µM.

Take `CN(C)c1ccc(/C=C2\CCc3cc(O)ccc3C2=O)cc1`: the IC50 with Liver microsomes was more than 20 µM; on Cytochrome P450 26A1, 50 µM.

With `COc1ccc2c(c1)CCC(Cc1ccc(O)cc1)C2=O` (configuration not stated), the results for the IC50 in the assay on Liver microsomes and on Cytochrome P450 26A1 were 0.4 µM and 5 µM, respectively.
